Laboratory results: ChEMBL document CHEMBL5303300, “EUbOPEN Chemogenomics Library - Multiplex” (2023)
Several values for one entry are separate records, joined by “and”; a condition that tells them apart may be missing. Identical values can stand only once.

Test system: Fibroblast
Assay: Multiplex assay against human fibroblast
Assay type: toxicity, cell-based
Conditions: number of replicates 2
Summary of the method: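 Imaging took place on a CQ1 microscope at 37°C and 5% CO2 once compound had been added to live cells stained at seeding with Hoechst33342, BioTracker Green Microtubule Cytoskeleton Dye, MitoTracker Red and Annexin V Alexa Fluor 680. CellPathfinder machine-learning gating classed cells as Hoechst high-intensity objects or normal cells, classed normal cells as having healthy, pyknosed or fragmented nuclei, and classed pyknosed cells as mitotic or apoptotic. Tubulin, mitochondrial-mass and membrane-permeability phenotypes are per cents of the healthy-nucleus cells.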

[1] = 12 h, 1 µM, compound concentration 1 uM
[2] = 12 h, 10 µM, compound concentration 10 uM
[3] = 24 h, 1 µM, compound concentration 1 uM
[4] = 24 h, 10 µM, compound concentration 10 uM
[5] = 48 h, 1 µM, compound concentration 1 uM
[6] = 48 h, 10 µM, compound concentration 10 uM

Structure (SMILES): CC(C)(C)c1cnc(CSc2cnc(NC(=O)C3CCNCC3)s2)o1 [BMS-387032]
- Population Apoptotic (%) [1]: 56% and 46%
- Population Fragmented Nuclei (%) [1]: 8% and 6%
- Population Healthy Nuclei (%) [1]: 60% and 72%
- Population Hoechst High Intensity Objects (%) [1]: 0%
- Population Membrane Permeable-Phenotype (%) [1]: 6% and 7%
- Population Mitochondria Different-Phenotype (%) [1]: 0% and 2%
- Population Mitotic Cells (%) [1]: 43% and 53%
- Population Normal (%) [1]: 100%
- Population Pyknosed Nuclei (%) [1]: 31% and 21%
- Population Tubulin-Different-Phenotype (%) [1]: 15% and 16%
- Total Cell Count [1]: 96 and 204
- Population Apoptotic (%) [2]: 46% and 38%
- Population Fragmented Nuclei (%) [2]: 7% and 9%
- Population Healthy Nuclei (%) [2]: 58% and 67%
- Population Hoechst High Intensity Objects (%) [2]: 0%
- Population Membrane Permeable-Phenotype (%) [2]: 3% and 6%
- Population Mitochondria Different-Phenotype (%) [2]: 4% and 8%
- Population Mitotic Cells (%) [2]: 53% and 61%
- Population Normal (%) [2]: 100%
- Population Pyknosed Nuclei (%) [2]: 33% and 23%
- Population Tubulin-Different-Phenotype (%) [2]: 37% and 43%
- Total Cell Count [2]: 141 and 213
- Population Apoptotic (%) [3]: 64% and 54%
- Population Fragmented Nuclei (%) [3]: 12% and 10%
- Population Healthy Nuclei (%) [3]: 61% and 63%
- Population Hoechst High Intensity Objects (%) [3]: 0%
- Population Membrane Permeable-Phenotype (%) [3]: 7% and 9%
- Population Mitochondria Different-Phenotype (%) [3]: 0% and 1%
- Population Mitotic Cells (%) [3]: 35% and 45%
- Population Normal (%) [3]: 100%
- Population Pyknosed Nuclei (%) [3]: 26%
- Population Tubulin-Different-Phenotype (%) [3]: 21% and 18%
- Total Cell Count [3]: 106 and 208
- Population Apoptotic (%) [4]: 52% and 71%
- Population Fragmented Nuclei (%) [4]: 12% and 11%
- Population Healthy Nuclei (%) [4]: 49% and 62%
- Population Hoechst High Intensity Objects (%) [4]: 0%
- Population Membrane Permeable-Phenotype (%) [4]: 6% and 7%
- Population Mitochondria Different-Phenotype (%) [4]: 10% and 12%
- Population Mitotic Cells (%) [4]: 47% and 28%
- Population Normal (%) [4]: 100%
- Population Pyknosed Nuclei (%) [4]: 37% and 26%
- Population Tubulin-Different-Phenotype (%) [4]: 41% and 40%
- Total Cell Count [4]: 147 and 198
- Population Apoptotic (%) [5]: 74% and 73%
- Population Fragmented Nuclei (%) [5]: 12% and 14%
- Population Healthy Nuclei (%) [5]: 49% and 52%
- Population Hoechst High Intensity Objects (%) [5]: 0%
- Population Membrane Permeable-Phenotype (%) [5]: 23% and 15%
- Population Mitochondria Different-Phenotype (%) [5]: 2% and 0%
- Population Mitotic Cells (%) [5]: 25% and 26%
- Population Normal (%) [5]: 100%
- Population Pyknosed Nuclei (%) [5]: 38% and 33%
- Population Tubulin-Different-Phenotype (%) [5]: 33% and 30%
- Total Cell Count [5]: 183 and 115
- Population Apoptotic (%) [6]: 64% and 73%
- Population Fragmented Nuclei (%) [6]: 14% and 11%
- Population Healthy Nuclei (%) [6]: 43% and 38%
- Population Hoechst High Intensity Objects (%) [6]: 0%
- Population Membrane Permeable-Phenotype (%) [6]: 10% and 22%
- Population Mitochondria Different-Phenotype (%) [6]: 8% and 16%
- Population Mitotic Cells (%) [6]: 35% and 26%
- Population Normal (%) [6]: 100%
- Population Pyknosed Nuclei (%) [6]: 41% and 49%
- Population Tubulin-Different-Phenotype (%) [6]: 44% and 58%
- Total Cell Count [6]: 194 and 137
